Source: PubChem (several laboratories)
L major viab: Leishmania major promastigote growth inhibition, primary screen. Leishmania major promastigotes, resazurin fluorescence viability. inhibition, % at 10 µM. 9% of 200,000 active. AID 1063, 2008; in the data active = inhibition above about 50%;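 also: promastigotes grown with compound for 44 hours at 28 °C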
HSV replic up: enhancers of HSV replication in host cells, fold increase, host cell viability; HSV replication augmentation in cells; maximum fold increase; 0.005% of 220,000 active; AID 1956, 2009; in the data active = maximum fold increase above about 1.5; tested in PC3 cells
bCat nuc transl: modulators of beta-catenin nuclear translocation, primary screen, imaging, HeLa cells, immunofluorescence, high-content. nuclear translocation activity, % at 5 µM. 0.3% of 190,000 active;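 active = nuclear translocation activity above 50% at 5 µM, with a well cell count of 50 or more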;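 also: per-cell ratio of nuclear to cytoplasmic median beta-catenin stain intensity; plate controls were DMSO negative control for no effect and GSK-3 inhibitor IX positive control for full effect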
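Technique: fluorescence imaging of beta-catenin antibody stain plus DAPI / Material: human HeLa cell line / Incubation: compound treatment 24 h, 37°C, 5% CO2 / Read-out basis: % activation of per-cell nuclear versus cytoplasmic median beta-catenin signal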
MT stabilizer: microtubule stabilizers in HeLa cells, primary screen, imaging, high-content imaging; HeLa tubulin immunostaining HCS, 24 h; share of cells brighter than vehicle mean+2SD; % tubulin-high responders, % at 10 µM; 0.83% of 200,000 active;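 active = plate Z-score above 3 for both tubulin-high and condensed-nucleus cell shares, with cell loss under 80%, at 10 µM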;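 also: anti alpha tubulin signal scored within the nucleus-defined area of each cell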
Dynein transport: inhibitors of GR-EGFP nuclear translocation, primary screen, dynein cargo transport inhibitor project, imaging, high-content, 3617.4 mouse cells; 0.47% of 220,000 active; z-score, hits read low; test concentration mostly 20 µM; stimulated with dexamethasone, 1 µM; hits give low values;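 active = plate z-score of nuclear minus cytoplasmic receptor signal below a set negative limit, without overly bright fluorescence or cell loss, cut at about -3.5 in these data, passing the limit was not always enough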;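 also: z-score of nuclear minus cytoplasmic ring GR-EGFP intensity difference per well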
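Buffer or medium: Induction medium lacking tetracycline, stripped serum | Also added: Dexamethasone agonist, 1.0 µM final, for 30 min | Timing: 48 h induction, 1 h compound, 30 min dex at 37 °C | Detection: Formaldehyde fixation, Hoechst nuclear stain, 10x automated fluorescence imaging | Measure: Nuclear versus cytoplasmic GR-EGFP signal, averaged per well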
Active calls of the source: *. Sampled rows, rich in hits. Any-hit rate of the full collection: about 8.9%.

`CCOc1ccc(Nc2oc(-c3cccs3)nc2C#N)cc1` gave L major viab -3, HSV replic up inactive, bCat nuc transl -5, MT stabilizer 3 and Dynein transport 1.1.
O=C(NC1CCN(Cc2ccccc2)CC1)c1ccc2c(c1)OCCCO2 was read as HSV replic up inactive, bCat nuc transl -1 and Dynein transport 1.
`COc1ccc(N2CCN(C(=O)c3cc4c(-c5cccc(OC)c5)nn(C)c4s3)CC2)cc1` gave L major viab 62*, HSV replic up inactive, bCat nuc transl 0, MT stabilizer 4 and Dynein transport 0.12.
For Cc1cc(N/N=C\c2ccccc2)nc(-c2ccccc2O)n1 the results were L major viab 74*, HSV replic up inactive, bCat nuc transl -2, MT stabilizer 2 and Dynein transport 1.7.
For CCC(c1nnnn1Cc1ccc(F)cc1)N1CCN(C2CCCCC2)CC1 (centres undefined) the results were L major viab 31, HSV replic up inactive, bCat nuc transl -5, MT stabilizer 3 and Dynein transport -0.084.
CCCC12CN(C(=O)c3ccc([N+](=O)[O-])cc3)CC(C)(CN(C(=O)c3ccc([N+](=O)[O-])cc3)C1)C2=O was read as HSV replic up inactive, bCat nuc transl 1 and Dynein transport -0.2.
Screening COc1ccc(-n2c(=S)[nH]c3ccccc32)cc1 returned L major viab 53*, HSV replic up inactive, bCat nuc transl -4, MT stabilizer 4 and Dynein transport -0.56.
O=C(NCC1CCCO1)NC12CC3CC(CC(C3)C1)C2 (centres undefined) was read as L major viab -10, HSV replic up inactive, bCat nuc transl 0, MT stabilizer 3 and Dynein transport -0.74.
`Fc1ccc(NC(=S)NC2CCN(Cc3ccccc3)CC2)cc1` gave L major viab 89*, HSV replic up inactive, bCat nuc transl 0, MT stabilizer 3 and Dynein transport -0.52.
Screening O=C(C1=C(O)C(=O)N(Cc2ccco2)C1c1ccccc1F)c1cccs1 (centres undefined) returned L major viab -4, HSV replic up inactive, bCat nuc transl 0, MT stabilizer 2 and Dynein transport 2.1.
For Cc1ccc(-n2nc3ccc(NC(=O)/C=C/c4ccco4)cc3n2)cc1 the results were L major viab 60*, HSV replic up inactive, bCat nuc transl -4, MT stabilizer 2 and Dynein transport -0.63.
Screening N=c1c(C(=O)NCc2ccco2)cc2c(=O)n3ccccc3nc2n1Cc1ccccc1 returned L major viab 25, HSV replic up inactive, bCat nuc transl -3, MT stabilizer 5 and Dynein transport 0.37.
For CCOc1ccccc1NC(=O)c1ccc(Cl)c(NC(=O)CC(c2ccccc2)c2ccccc2)c1 the results were L major viab 70*, HSV replic up inactive, bCat nuc transl -2, MT stabilizer 3 and Dynein transport -0.93.
Screening O=c1c2ccccc2nc2n1CC/C2=C/N1CCN(c2cccc(C(F)(F)F)c2)CC1 returned L major viab 55*, HSV replic up inactive, bCat nuc transl 0, MT stabilizer 2 and Dynein transport -0.7.
`Cc1ccc(N2C(=O)[C@@H]3[C@H](C2=O)C2c4ccccc4C=CN2[C@@H]3C(=O)c2ccco2)cc1` (some centres undefined) gave L major viab -1, HSV replic up inconclusive, bCat nuc transl -3, MT stabilizer 2 and Dynein transport 1.1.
Screening Cc1ccc(C)c(OCC(O)CN2CCC(C)CC2)c1C (centres undefined) returned L major viab 100*, HSV replic up inactive, bCat nuc transl 1, MT stabilizer 2 and Dynein transport -0.65.
`CCOC(=O)Nc1ccc2c(CN3CCN(S(=O)(=O)c4ccccc4)CC3)cc(=O)oc2c1` gave L major viab 100*, HSV replic up inactive, bCat nuc transl 4, MT stabilizer 3 and Dynein transport 1.
Screening COC(=O)c1[nH]c2cc(OC)ccc2c1NC(=O)c1nonc1C returned L major viab -3, HSV replic up inactive, bCat nuc transl 1, MT stabilizer 37* and Dynein transport -0.23.
Screening CCCCC(=O)Nc1ccc(C(=O)NCCc2ccc(S(N)(=O)=O)cc2)cc1 returned L major viab -2, HSV replic up inactive, bCat nuc transl -2, MT stabilizer 4 and Dynein transport 0.24.
Screening CCCN1C2CCCC1CC(NC(=S)Nc1cccc(C)c1C)C2 (centres undefined) returned HSV replic up inactive, bCat nuc transl 2 and Dynein transport -0.69.
CCCc1nc([N+](=O)[O-])c(S(=O)(=O)c2ccccc2)n1CC(C)C was read as L major viab 95*, HSV replic up inactive, bCat nuc transl 2, MT stabilizer 2 and Dynein transport 1.3.
Screening COc1ccc2o/c(=N\O)c(C(=O)Nc3ccccc3OC)cc2c1 returned L major viab 97*, HSV replic up inactive, bCat nuc transl 1, MT stabilizer 2 and Dynein transport -4.2*.
Screening Cc1[nH]n(C2=NCCS2)c(=O)c1N=Nc1ccccc1 returned L major viab 80*, HSV replic up inactive, bCat nuc transl 0, MT stabilizer 3 and Dynein transport -0.86.
O=C(Nc1ccc(S(=O)(=O)N2CCCCC2)cc1)C1CCCN(C(=O)c2ccc(Cl)cc2)C1 (centres undefined) was read as L major viab 56*, HSV replic up inactive, bCat nuc transl 1, MT stabilizer 2 and Dynein transport -0.13.
Cc1ccc(NC(=O)CN(C)C(=O)CSc2nc3ccccc3c(=O)n2Cc2ccco2)cc1 was read as L major viab 87*, HSV replic up inactive, bCat nuc transl 0, MT stabilizer 3 and Dynein transport -0.85.
Screening CC(C)N1CCC(N2CCN(Cc3cnc(-c4ccccc4)s3)CC2CCO)CC1 (centres undefined) returned L major viab 6, HSV replic up inactive, bCat nuc transl 1, MT stabilizer 3 and Dynein transport 1.1.
CCCOc1ccc(OCCOCCNCc2ccccc2)cc1 was read as L major viab 98*, HSV replic up inactive, MT stabilizer 4 and Dynein transport 0.69.
O=Cc1cccn1-c1sc2c(c1C(=O)O)CCCC2 was read as L major viab 20, HSV replic up inactive, bCat nuc transl 0, MT stabilizer 1 and Dynein transport 0.29.
`Cc1ccc(C(=O)Nc2ccccc2C(=O)NCc2ccco2)cc1S(=O)(=O)N1CCCCC1` gave L major viab 62*, HSV replic up inactive, bCat nuc transl 0, MT stabilizer 4 and Dynein transport 0.064.
CCN(c1ccccc1)S(=O)(=O)c1ccc(OC)c(NC(=O)Cn2cnc3c2c(=O)n(C)c(=O)n3C)c1 was read as L major viab 61*, HSV replic up inactive, bCat nuc transl -1, MT stabilizer 3 and Dynein transport -0.32.
Cc1ccc(S(=O)(=O)NCCNC(=O)c2ccccc2)cc1 was read as L major viab -5, HSV replic up inactive, bCat nuc transl -5, MT stabilizer 5 and Dynein transport 1.2.
